Reference: ChEMBL document CHEMBL1806372, “Cytotoxic ring A-modified steroid analogues derived from Grundmann's ketone” (Eur J Med Chem, 2011)

Columns and labels:
Format in all cases: functional
COLO 205 = experiment: Growth inhibition of human COLO205 cells after 48 hrs by sulforhodamine B assay; conditions: COLO 205, 48 h
In short: (§1)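 From log concentration versus % growth curves, GI50 (50% decrease in net growth), TGI (total growth inhibition) and LC50 (net 50% loss of initial cells) are derived for each line.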

UACC-62 [1] = experiment: Cytotoxicity against human UACC62 cells after 48 hrs by sulforhodamine B assay; conditions: UACC-62, 48 h, read-out: LC50 (the source's name)
NCI-H522 [2] = experiment: Cytotoxicity against human NCI-H522 cells after 48 hrs by sulforhodamine B assay; conditions: NCI-H522, 48 h, read-out: LC50 (the source's name)
In short: (§2)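 NCI 60 human tumour cell line panel run to the NCI protocol. GI50, TGI and LC50 come from log concentration vs % growth inhibition curves for each cell line. Lines insensitive at the top concentration are reported with ">".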

[3] = Cytotoxicity against human Hs 578T cells after 48 hrs by sulforhodamine B assay; conditions: read-out: LC50 (the source's name); in short: as §2
OVCAR-8 = experiment: Cytotoxicity against human OVCAR8 cells after 48 hrs by sulforhodamine B assay; conditions: OVCAR-8, 48 h, read-out: LC50 (the source's name); in short: as §2
BT-549 [4] = experiment: Cytotoxicity against human BT549 cells after 48 hrs by sulforhodamine B assay; conditions: BT-549, 48 h, read-out: LC50 (the source's name); in short: as §2
LOX IMVI = experiment: Growth inhibition of human LOXIMVI cells after 48 hrs by sulforhodamine B assay; in short: as §1
A498 = experiment: Growth inhibition of human A498 cells after 48 hrs by sulforhodamine B assay; conditions: A498, 48 h; in short: as §1
HL-60(TB) = experiment: Cytotoxicity against human HL-60(TB) cells after 48 hrs by sulforhodamine B assay; conditions: HL-60, 48 h, read-out: LC50 (the source's name); in short: as §2
UACC-257 = experiment: Cytotoxicity against human UACC257 cells after 48 hrs by sulforhodamine B assay; conditions: UACC-257, 48 h, read-out: LC50 (the source's name)
UO-31 = experiment: Cytotoxicity against human UO31 cells after 48 hrs by sulforhodamine B assay; conditions: UO-31, 48 h, read-out: LC50 (the source's name)
NCI-H23 [5] = experiment: Cytotoxicity against human NCI-H23 cells after 48 hrs by sulforhodamine B assay; conditions: NCI-H23, 48 h, read-out: LC50 (the source's name); in short: as §2
MDA-MB-231 = experiment: Growth inhibition of human MDA-MB-231 cells after 48 hrs by sulforhodamine B assay; conditions: MDA-MB-231, 48 h
In short: (§3)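 GI50, TGI and LC50 were derived from log concentration versus % growth inhibition curves for each cell line. GI50 is the concentration giving a 50% decrease in net cell growth. Insensitive lines are reported as greater than the highest concentration.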

T47D = experiment: Cytotoxicity against human T47D cells after 48 hrs by sulforhodamine B assay; conditions: read-out: LC50 (the source's name)
Malme-3M [6] = experiment: Cytotoxicity against human MALME-3M cells after 48 hrs by sulforhodamine B assay; conditions: read-out: LC50 (the source's name); in short: as §2
SK-MEL-5 = experiment: Growth inhibition of human SK-MEL-5 cells after 48 hrs by sulforhodamine B assay; conditions: SK-MEL-5, 48 h; in short: as §3
MOLT-4 [7] = experiment: Growth inhibition of human MOLT4 cells after 48 hrs by sulforhodamine B assay; conditions: MOLT-4, 48 h; in short: as §3
NCI/ADR-RES = experiment: Growth inhibition of human NCI/ADR-RES cells after 48 hrs by sulforhodamine B assay; in short: as §3
MOLT-4 [8] = experiment: Cytotoxicity against human MOLT4 cells after 48 hrs by sulforhodamine B assay; conditions: MOLT-4, 48 h, read-out: LC50 (the source's name); in short: as §2
U-251 = experiment: Growth inhibition of human U251 cells after 48 hrs by sulforhodamine B assay; conditions: U-251, 48 h
In short: (§4)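 NCI 60-cell panel five-dose assay. GI50, TGI and LC50 are derived from log concentration versus % growth inhibition curves. Cell lines insensitive at the top concentration are given a ">" prefix.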

DU-145 = experiment: Cytotoxicity against human DU145 cells after 48 hrs by sulforhodamine B assay; conditions: DU-145, 48 h, read-out: LC50 (the source's name); in short: as §2
PC-3 = experiment: Cytotoxicity against human PC3 cells after 48 hrs by sulforhodamine B assay; conditions: PC-3, 48 h, read-out: LC50 (the source's name); in short: as §2
NCI-H226 = experiment: Cytotoxicity against human NCI-H226 cells after 48 hrs by sulforhodamine B assay; conditions: NCI-H226, 48 h, read-out: LC50 (the source's name); in short: as §2
SF-268 = experiment: Growth inhibition of human SF268 cells after 48 hrs by sulforhodamine B assay; conditions: SF-268, 48 h; in short: as §3
MDA-MB-435 = experiment: Growth inhibition of human MDA-MB-435 cells after 48 hrs by sulforhodamine B assay; conditions: MDA-MB-435, 48 h; in short: as §3
RPMI-8226 = experiment: Growth inhibition of human RPMI8226 cells after 48 hrs by sulforhodamine B assay; conditions: RPMI-8226, 48 h; in short: as §3
Malme-3M [9] = experiment: Growth inhibition of human MALME-3M cells after 48 hrs by sulforhodamine B assay; in short: as §3
SF-295 = experiment: Cytotoxicity against human SF295 cells after 48 hrs by sulforhodamine B assay; conditions: SF-295, 48 h, read-out: LC50 (the source's name); in short: as §2
HCT-15 = experiment: Cytotoxicity against human HCT15 cells after 48 hrs by sulforhodamine B assay; conditions: HCT-15, 48 h, read-out: LC50 (the source's name); in short: as §2
SNB-19 = experiment: Growth inhibition of human SNB19 cells after 48 hrs by sulforhodamine B assay; conditions: SNB-19, 48 h; in short: as §4
CCRF-CEM = experiment: Growth inhibition of human CCRF-CEM cells after 48 hrs by sulforhodamine B assay; in short: as §1
UACC-62 [10] = experiment: Growth inhibition of human UACC62 cells after 48 hrs by sulforhodamine B assay; conditions: UACC-62, 48 h; in short: as §4
OVCAR-4 = experiment: Cytotoxicity against human OVCAR4 cells after 48 hrs by sulforhodamine B assay; conditions: OVCAR-4, 48 h, read-out: LC50 (the source's name); in short: as §2
NCI-H23 [11] = experiment: Growth inhibition of human NCI-H23 cells after 48 hrs by sulforhodamine B assay; conditions: NCI-H23, 48 h; in short: as §3
BT-549 [12] = experiment: Growth inhibition of human BT549 cells after 48 hrs by sulforhodamine B assay; conditions: BT-549, 48 h; in short: as §1
NCI-H522 [13] = experiment: Growth inhibition of human NCI-H522 cells after 48 hrs by sulforhodamine B assay; conditions: NCI-H522, 48 h; in short: as §3

Molecule `CC(C)CCC[C@@H](C)[C@H]1CC[C@H]2C3=CC[C@@H]4C(=O)C=CC(=O)[C@@H]4[C@@H]3CC[C@]12C` has a GI50 (COLO 205) of 80 nM, a TGI (COLO 205) of 220 nM and a CC50 (UACC-62 [1]) of over 100 µM. It also gave a CC50 (NCI-H522 [2]) of over 100000 nM, a CC50 [3] of over 100 µM and a CC50 (OVCAR-8) of over 8.12 µM. For the same molecule, the CC50 (BT-549 [4]) was over 100000 nM, the GI50 (LOX IMVI) was 227 nM and the TGI (LOX IMVI) was 1170 nM. The GI50 (A498) was 384 nM, the TGI (A498) was 1120 nM and the CC50 (HL-60(TB)) was over 100 µM. It also gave a CC50 (UACC-257) of over 100 µM, a CC50 (UO-31) of over 1.75 µM and a CC50 (NCI-H23 [5]) of over 100 µM. It also gave a GI50 (MDA-MB-231) of 343 nM, a TGI (MDA-MB-231) of 1760 nM and a CC50 (T47D) of over 100 µM. The CC50 (Malme-3M [6]) was over 100 µM, the GI50 (SK-MEL-5) was 309 nM and the TGI (SK-MEL-5) was 1000 nM. For the same molecule, the GI50 (MOLT-4 [7]) was 312 nM, the TGI (MOLT-4 [7]) was over 100 µM and the GI50 (NCI/ADR-RES) was 275 nM. The CC50 (MOLT-4 [8]) was over 100 µM, the GI50 (U-251) was 94 nM and the TGI (U-251) was 1230 nM. It also gave a CC50 (DU-145) of over 100 µM, a CC50 (PC-3) of over 100 µM and a CC50 (NCI-H226) of over 100 µM. The GI50 (SF-268) was 566 nM, the TGI (SF-268) was over 100000 nM and the GI50 (MDA-MB-435) was 229 nM. For the same molecule, the TGI (MDA-MB-435) was 997 nM, the GI50 (RPMI-8226) was 107 nM and the TGI (RPMI-8226) was 2230 nM. For the same molecule, the GI50 (Malme-3M [9]) was 399 nM, the TGI (Malme-3M [9]) was 2000 nM and the CC50 (SF-295) was over 100 µM. For the same molecule, the CC50 (HCT-15) was over 100 µM, the GI50 (SNB-19) was 654 nM and the TGI (SNB-19) was over 100 µM. It also gave a GI50 (CCRF-CEM) of 189 nM, a TGI (CCRF-CEM) of over 100 µM and a GI50 (UACC-62 [10]) of 752 nM. The TGI (UACC-62 [10]) was over 100000 nM, the CC50 (OVCAR-4) was over 2.65 µM and the GI50 (NCI-H23 [11]) was 147 nM. It also gave a GI50 (BT-549 [12]) of 427 nM, a TGI (BT-549 [12]) of 2550 nM and a GI50 (NCI-H522 [13]) of 803 nM. It also gave a TGI (NCI-H522 [13]) of over 100000 nM.

Work on `CC(C)CCC[C@@H](C)[C@H]1CC[C@H]2C3=CCn4c(=O)ccc(=O)n4[C@@H]3CC[C@]12C` yielded a GI50 (COLO 205) of 255 nM, a TGI (COLO 205) of 623 nM and a CC50 (UACC-62 [1]) of 5.45 µM. The CC50 (NCI-H522 [2]) was 1540 nM, the CC50 [3] was over 100 µM and the CC50 (OVCAR-8) was over 100 µM. The CC50 (BT-549 [4]) was 2970 nM, the GI50 (LOX IMVI) was 288 nM and the TGI (LOX IMVI) was 1050 nM. The GI50 (A498) was 1060 nM, the TGI (A498) was 2270 nM and the CC50 (HL-60(TB)) was over 100 µM. For the same molecule, the CC50 (UACC-257) was 4.32 µM, the CC50 (UO-31) was 4.19 µM and the CC50 (NCI-H23 [5]) was 9 µM. The GI50 (MDA-MB-231) was 1040 nM, the TGI (MDA-MB-231) was 2540 nM and the CC50 (T47D) was 6.29 µM. It also gave a CC50 (Malme-3M [6]) of 6.38 µM, a GI50 (SK-MEL-5) of 563 nM and a TGI (SK-MEL-5) of 1830 nM. The GI50 (MOLT-4 [7]) was 545 nM, the TGI (MOLT-4 [7]) was 4.13 µM and the GI50 (NCI/ADR-RES) was 417 nM. The TGI (NCI/ADR-RES) was 1900 nM, the CC50 (MOLT-4 [8]) was over 100 µM and the GI50 (U-251) was 438 nM. The TGI (U-251) was 1590 nM, the CC50 (DU-145) was 4.89 µM and the CC50 (PC-3) was 4.83 µM. For the same molecule, the CC50 (NCI-H226) was 8.33 µM, the GI50 (SF-268) was 1460 nM and the TGI (SF-268) was 2880 nM. The GI50 (MDA-MB-435) was 354 nM, the TGI (MDA-MB-435) was 1780 nM and the GI50 (RPMI-8226) was 181 nM. For the same molecule, the TGI (RPMI-8226) was 601 nM, the GI50 (Malme-3M [9]) was 1440 nM and the TGI (Malme-3M [9]) was 3030 nM. It also gave a CC50 (SF-295) of 3.76 µM, a CC50 (HCT-15) of over 100 µM and a GI50 (SNB-19) of 1520 nM. It also gave a TGI (SNB-19) of 3.02 µM, a GI50 (CCRF-CEM) of 360 nM and a TGI (CCRF-CEM) of over 100 µM. For the same molecule, the GI50 (UACC-62 [10]) was 544 nM, the TGI (UACC-62 [10]) was 1950 nM and the CC50 (OVCAR-4) was 5.63 µM. It also gave a GI50 (NCI-H23 [11]) of 1420 nM, a TGI (NCI-H23 [11]) of 3.58 µM and a GI50 (BT-549 [12]) of 312 nM. For the same molecule, the TGI (BT-549 [12]) was 876 nM, the GI50 (NCI-H522 [13]) was 175 nM and the TGI (NCI-H522 [13]) was 459 nM.
